Assay outcomes deposited in PubChem BioAssay by Johns Hopkins Ion Channel Center.
KCNQ1 act = potentiates or activates the human KCNQ1 potassium channel. P51787. CHO-K1 KCNQ1, thallium flux FluxOR fluorescence; hits give high values. B-score at 10 µM. 310,000 compounds, 0.35% hits;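 active means fluorescence ratio B-score, a plate-corrected score, at least three library SD, with initial intensity B-score within 5 SD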
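Doses: Single concentration per compound, DMSO matched to controls | Test system: KCNQ1-transfected CHO-K1 cells | Timing: 90 min dye loading and 20 min compound exposure, both at room temperature | Measured by: Kinetic FluxOR thallium fluorescence, 10-s 1-Hz baseline, 110-s post-stimulus read | Medium: Assay buffer with matched DMSO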
hERG protect = hERG (human) protection from proarrhythmic block; AID 1511; CHO-hERG, FluxOR thallium flux, dofetilide IC70 present; activation (rescue from dofetilide block), less the hit threshold, % at 10 µM; 310,000 compounds, 0.51% hits;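 active means activation above the mean of controls blocked by dofetilide plus 5 SD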;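 further: thallium influx through hERG after potassium depolarization seen as dye fluorescence rise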
KCNK3 block = human KCNK3 channel inhibition, primary screen; 340,000 compounds, 0.84% hits; O14649; B-score at 10 µM; CHO-KCNK3 thallium flux, FluxOR fluorescence; hits give low values;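 active means B-score under library mean minus 4 SD, starting fluorescence ratio at most library mean plus 5 SD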;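 further: more negative B-score means stronger inhibition of thallium flux through KCNK3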
Target sequence (O14649 whole entry, looked up): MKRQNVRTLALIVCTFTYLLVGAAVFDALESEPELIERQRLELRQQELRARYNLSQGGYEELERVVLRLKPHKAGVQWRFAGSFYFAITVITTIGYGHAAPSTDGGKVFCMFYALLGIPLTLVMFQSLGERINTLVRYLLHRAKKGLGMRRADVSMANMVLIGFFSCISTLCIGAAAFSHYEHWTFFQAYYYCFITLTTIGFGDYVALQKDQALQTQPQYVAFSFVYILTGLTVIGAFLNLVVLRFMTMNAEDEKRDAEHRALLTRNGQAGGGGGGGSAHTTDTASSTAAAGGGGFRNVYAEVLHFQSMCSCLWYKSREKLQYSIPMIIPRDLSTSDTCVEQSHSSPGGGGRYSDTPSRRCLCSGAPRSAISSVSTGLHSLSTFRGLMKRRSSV
KCNQ1 inh = inhibitors of human KCNQ1 potassium channel; P51787; CHO-K1 KCNQ1, FluxOR thallium flux fluorescence; hits give high values; B-score at 10 µM; 310,000 compounds, 1.3% hits;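 active means compounds whose thallium flux B-score, printed positive for inhibition, exceeds three library SD while starting fluorescence stays within three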;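 further: channel opened by potassium depolarization with thallium stimulus after 20 min compound exposure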
KCNK9 inh = inhibitors of human KCNK9 two-pore domain potassium channel; Q9NPC2; HEK293 KCNK9, FluxOR thallium flux fluorescence; hits give low values; B-score at 10 µM; 310,000 compounds, 1.2% hits; AID 488922;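 active means ratio B-score over 3 SD below the library mean, with starting fluorescence within 5 SD of its mean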;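 further: negative B-score means less thallium flux so channel inhibition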
KCNK9 inh conf = confirmation of human KCNK9 potassium channel inhibitors. HEK293 KCNK9 cells, FluxOR thallium flux fluorescence. inhibition, % at 10 µM. shares compounds with KCNK9 inh. 4,900 compounds, 43% hits;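 active means thallium signal inhibited by more than 5 SD of the compound-free buffer control wells, on both duplicate plates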
Kir21 sel = mouse Kir2.1 off-target activity of KCNK9 modulators; Kir2.1 cells, FluxOR thallium flux fluorescence; shares compounds with KCNK9 inh; 4,900 compounds, 4% hits; inhibition, % at 10 µM;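 active means thallium signal drop more than 5 SD beyond the mean of the no-compound control wells, seen in both duplicate plates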;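 further: signal is fluorescence rise after thallium addition divided by baseline fluorescence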
KCNK9 uninduced = non-induced cell nonspecific activity of KCNK9 modulators; shares compounds with KCNK9 inh; non-induced KCNK9-HEK293, FluxOR thallium flux; inhibition, % at 10 µM; 4,900 compounds, 40% hits; AID 492997;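 active means thallium signal drop beyond 5 SD of the untreated control mean, on both duplicate plates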
Of the large screens only hits and unclear results are named; the others gave an inactive call (follow-up assays come after a bar, where shown). Rows were chosen to be rich in hits. Some 3.1% of all compounds tested hit in one or more screens of this group.

C=CCn1c2ccccc2c2nnc(SCCN3CCCCC3)nc21	none
COc1ccc(OC)c(C2SCCN2S(=O)(=O)c2cccc(C(F)(F)F)c2)c1 (centres undefined)	KCNK9 inh -15 | KCNK9 inh conf inactive | Kir21 sel inactive | KCNK9 uninduced 60%
O=C(Cc1nnc(NC(=O)Nc2ccccc2F)s1)NCc1ccccc1	none
CCOc1ccccc1Cn1c(=O)oc2ccc(C)cc21	none (no result: KCNQ1 act, hERG protect, KCNQ1 inh, KCNK9 inh)
CCOc1cc2c(cc1C=O)OC(C)C2 (centres undefined)	none
Cc1ccc(C(=O)OCCN2CCN(c3ncc(C(F)(F)F)cc3Cl)CC2)cc1	none | KCNK9 inh conf inactive | Kir21 sel inactive | KCNK9 uninduced inactive
S=C(NCc1cccs1)Nc1ccccc1	none
CCOC(=O)C(C)Sc1nc2c([nH]c3ccccc32)c(=O)n1C (centres undefined)	none
COc1ccc(C(CNC(=O)c2cccc(S(=O)(=O)Nc3cccc(C)c3)c2)N2CCOCC2)cc1 (centres undefined)	none
CCOC(=O)N/N=C\c1ccc(-c2cc(Cl)ccc2Cl)o1	KCNK9 inh -8.6 | KCNK9 inh conf 45% | Kir21 sel inactive | KCNK9 uninduced inactive
COc1ccc(N(CCCN2C(=O)c3cccc4cccc(c34)C2=O)C(=O)c2cccnc2)cc1	none | KCNK9 inh conf inactive | Kir21 sel inactive | KCNK9 uninduced inactive
COc1ccc(C(C)=O)cc1COc1ccc(Cl)cc1Cl	KCNK9 inh -14 | KCNK9 inh conf 50% | Kir21 sel inactive | KCNK9 uninduced 37%
COc1ccc(CCNC(=O)N2c3ccccc3Sc3ccccc32)cc1	none | KCNK9 inh conf inactive | Kir21 sel inactive | KCNK9 uninduced inactive
O=C(c1ccc(N2C(=O)C3C4c5ccccc5C(c5ccccc54)C3C2=O)cc1)N1CCOCC1 (centres undefined)	none
CCOC(=O)c1c(NC(=O)C(=O)N/N=C/c2ccc(O)c(OC)c2)sc2c1CCCCC2	KCNK9 inh -8.5 | KCNK9 inh conf 56% | Kir21 sel inactive | KCNK9 uninduced 30%
C[C@@H]1CN([C@H](C)CO)C(=O)c2cc(NS(=O)(=O)c3cn(C)cn3)ccc2O[C@H]1CN(C)C(=O)Nc1ccccc1	none (no result: KCNQ1 act, hERG protect, KCNQ1 inh, KCNK9 inh)
Cc1ccc(S(=O)(=O)/C(C#N)=C/c2c(N3CCN(C)CC3)nc3ccccn3c2=O)cc1	none
CCOc1ncccc1C(=O)OC(C)C(=O)Nc1ccc(Cl)cn1 (centres undefined)	none (no result: KCNQ1 act, hERG protect, KCNQ1 inh, KCNK9 inh)
COc1ccccc1/C=C/c1nc(S(=O)(=O)c2ccccc2)c(N(C)C)o1	KCNK9 inh -10.7 | KCNK9 inh conf 53.0% | Kir21 sel inactive | KCNK9 uninduced 28.5%
COc1ccc(Oc2ccc(C(F)(F)F)cc2NC(=O)c2ccc(F)cc2)cc1	KCNQ1 inh 6 | KCNK9 inh conf inactive | Kir21 sel inactive | KCNK9 uninduced inactive
CC(C)(C)NC(=O)N1c2ccccc2Sc2ccccc21	none | KCNK9 inh conf inactive | Kir21 sel inactive | KCNK9 uninduced inactive
O=C(CSc1nnc(COc2ccc(Cl)cc2)o1)NC1CC2CCC1C2 (centres undefined)	none
COC(=O)/C(=C/c1ccc2c(c1)c1ccccc1n2C)NC(=O)c1ccccc1	KCNK9 inh -8.6 | KCNK9 inh conf 54% | Kir21 sel inactive | KCNK9 uninduced 38%
CCOC(=O)c1c(C)oc2ccc(OCC(N)=O)cc12	none
CC(C)c1ccc(OCC(=O)NN2C(=O)c3ccccc3C2=O)c(Br)c1	none
Cc1ncoc1C(=O)N1CCCC(N2CCN(c3cccc(C(F)(F)F)c3)CC2)C1 (centres undefined)	none
CCOc1ccc(Cc2n[nH]c(=S)n2Cc2ccccc2)cc1	KCNK9 inh -15 | KCNK9 inh conf 32% | Kir21 sel inactive | KCNK9 uninduced 34%
C/C(=N\NC(=S)NCCc1ccccc1)c1ccc(C)cc1	none | KCNK9 inh conf inactive | Kir21 sel inactive | KCNK9 uninduced inactive
COc1ccc(C(=O)N(C)CC2CCN(CCc3cccc(C(F)(F)F)c3)CC2)cc1C	none
CCn1c(=O)c(CCC(=O)N2CCOCC2)c(C)c2c(C)nn(-c3ccccc3)c21	none | KCNK9 inh conf inactive | Kir21 sel inactive | KCNK9 uninduced inactive
CCN1CCC(O)(C(C(=O)O)c2ccccc2)CC1 (centres undefined)	none (no result: KCNQ1 act, hERG protect, KCNQ1 inh, KCNK9 inh)
O=[N+]([O-])c1ccc(O)c(/C=N/NC(=S)Nc2ccc(Cl)cc2Cl)c1	none | KCNK9 inh conf inactive | Kir21 sel inactive | KCNK9 uninduced inactive
CCOc1ccc(CNC(=O)c2ccc3c(c2)N(CC)CCS3)cc1	none
CCOc1ccc(S(=O)(=O)NCc2ccc3c(c2)OCO3)cc1C(=O)O	none
O=C1Nc2ccc(Cl)cc2C(C#CC2CC2)(C(F)(F)F)O1 (centres undefined)	KCNK9 inh -8.2 | KCNK9 inh conf 48% | Kir21 sel inactive | KCNK9 uninduced 46%
Cc1sc2nc(CSc3ccccc3)nc(N3CCN(C)CC3)c2c1C	none | KCNK9 inh conf inactive | Kir21 sel inactive | KCNK9 uninduced 30%
CCCCNC(=O)c1cc2cc(CC)ccc2[nH]1	none
CN(C)c1ccc(P(=O)(OCc2ccccc2)C(O)c2ccccc2)cc1 (centres undefined)	none
CCOC(=O)Cn1nc(-c2ccccc2)nc1-c1ccccc1	none
O=S1(=O)c2ccccc2OC(COCc2ccccc2)CN1Cc1ccccc1 (centres undefined)	none (no result: KCNQ1 act, hERG protect, KCNQ1 inh, KCNK9 inh)
CN(CC(=O)Nc1cccc(F)c1)C(=O)CC1CCCCC1	none
Cc1cccc(CSCCNC(=O)CSCc2ccc([N+](=O)[O-])cc2)c1	none
CCc1nn(-c2cc(Cl)ccc2OC)c2c1C(=O)CCC2	none
COc1ccc(-n2nc3c(c2NC(=O)C(C)Oc2ccccc2)CS(=O)C3)cc1 (centres undefined)	none
CC1CCN(c2ccccc2NC(=S)NC(=O)C(C)(C)C)CC1	KCNK9 inh -10 | KCNK9 inh conf 42% | Kir21 sel inactive | KCNK9 uninduced 33%
CC(=O)Nc1ccc(NC(=O)c2cc(-c3cc(C)cc(C)c3O)n[nH]2)cc1	none
COCCNC(=O)CN(C(=O)Cn1nnc2ccccc21)c1ccc(C)c(F)c1	none | KCNK9 inh conf inactive | Kir21 sel inactive | KCNK9 uninduced inactive
O=S(=O)(Nc1nc(SCc2ccc(Cl)cc2)n[nH]1)c1ccc(F)cc1	KCNK9 inh -11 | KCNK9 inh conf 28% | Kir21 sel 38% | KCNK9 uninduced 42%
